An excerpt weighted towards active compounds, which were near 5.9% of everything screened.
IDH1 mut inh: blocks human IDH1 R132H reductase activity; O75874; diaphorase/resazurin fluorescence, 60 min; inhibition, % at 10 µM; 0.18% of 70,000 active; AID 624101; in the data active = inhibition above about 34%; inconclusive = no clear call, values can overlap the other calls; inactive = below about 11%
GASC1 inh: inhibitors of human demethylase GASC-1 KDM4C | 0.15% of 96,000 active | GST-KDM4C 2-372, H3K9me3 peptide, LANCE TR-FRET | inhibition, % at 12.5 µM;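 active = mean replicate inhibition above about 25%, with at least 55% of replicates also reaching it, limit read from the data, passing the limit was not always enough; inconclusive = only one of those two conditions met; inactive = neither condition met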
Target sequence (Q9H3R0 2-372 limits assumed): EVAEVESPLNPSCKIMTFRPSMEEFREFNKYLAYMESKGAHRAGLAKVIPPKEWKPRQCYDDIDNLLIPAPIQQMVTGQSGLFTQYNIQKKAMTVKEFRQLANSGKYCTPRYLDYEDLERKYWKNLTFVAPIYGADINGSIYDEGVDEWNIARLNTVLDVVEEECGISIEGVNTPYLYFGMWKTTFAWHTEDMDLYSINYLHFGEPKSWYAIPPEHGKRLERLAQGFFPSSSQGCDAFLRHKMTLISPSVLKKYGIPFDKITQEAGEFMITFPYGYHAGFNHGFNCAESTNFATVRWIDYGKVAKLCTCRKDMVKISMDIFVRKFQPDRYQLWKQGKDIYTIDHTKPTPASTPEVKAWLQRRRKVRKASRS
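System: N-terminal GST-fused human GASC-1 (KDM4C) fragment, residues 2-372 / Amount: 10 nM GST-KDM4C in enzyme reaction / Also added: H3K9me3 peptide with Fe(II)/2OG / Times: 30 min demethylation and 1 h detection at room temperature / Signal: LANCE TR-FRET / Read-out basis: Fall in 671/618 emission ratio as inhibition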
T cruzi growth-1: inhibitors of T. cruzi proliferation | T. cruzi beta-gal in NIH3T3, GalScreen luminescence, 90 h | 5.9% of 77,000 active | inhibition, % at 8.34 µM | AID 624255;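 active = mean inhibition above about 93%, with at least 55% of replicates each passing it, limit read from the data, passing the limit was not always enough; inconclusive = only one of those two conditions holds; inactive = neither condition holds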
Pf Dd2 inh: P. falciparum Dd2 growth inhibition. AID 1159554. 2.3% of 94,000 active. SYBR Green, 72 h; stronger effect = lower value. activity change, % at 10 µM; in the data active = activity change below about -80%; inconclusive = no clear call, values can overlap the other calls
T cruzi growth-2: Trypanosoma cruzi proliferation inhibition; T. cruzi beta-gal in NIH3T3, GalScreen luminescence, 90 h; inhibition, % at 8.35 µM; 72% of 5,600 active; shares compounds with T cruzi growth-1;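 active = mean replicate inhibition above about 95% and at least 55% of replicates individually reaching it, limit read from the data; inconclusive = only one of the two criteria is met; inactive = neither criterion is met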
T cruzi growth-3: Trypanosoma cruzi proliferation inhibition. shares compounds with T cruzi growth-1. T. cruzi beta-gal in NIH3T3, GalScreen luminescence, 90 h. AID 651740. 21% of 5,600 active. inhibition, % at 2.09 µM;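 active = mean inhibition above about 95%, with at least 55% of replicates also reaching it, limit read from the data; inconclusive = meets just one of the two conditions; inactive = meets neither condition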
3T3 cytotox: kills mouse NIH/3T3 fibroblasts. 14% of 5,600 active. shares compounds with T cruzi growth-1. cytotoxicity (signal decrease), % at 8.35 µM. NIH/3T3 viability, CellTiter-Glo ATP luminescence, 90 h;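 active = mean signal decrease across replicates above about 35% based on untreated-well scatter, with enough replicates individually passing, limit read from the data; inconclusive = no rule stated though some were filed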
3T3 cytotox 2: NIH/3T3 (mouse) viability loss; shares compounds with T cruzi growth-1; NIH/3T3 viability, CellTiter-Glo ATP luminescence, 90 h; inhibition, % at 24.9 µM; 56% of 5,600 active; AID 651744;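 active = mean loss of cell viability signal at or above a set limit, and enough replicates individually reaching it; inconclusive = meets only the mean limit or only the replicate share; inactive = meets neither condition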
A number is an active result; - = inactive; ? = inconclusive; . = not tested or not shown.

SMILES	IDH1 mut inh	GASC1 inh	T cruzi growth-1	Pf Dd2 inh	T cruzi growth-2	T cruzi growth-3	3T3 cytotox	3T3 cytotox 2
COc1ccc(-c2cc(C(F)(F)F)n3nc(C(=O)NCCN4CCOCC4)c(Br)c3n2)cc1	-	.	.	.	.	.	.	.
COc1ccc(C#Cc2ccc3c(c2)O[C@H](CN(C)C(=O)NC2CCCCC2)[C@H](C)CN([C@@H](C)CO)S3(=O)=O)cc1	-	-	?	-	102	-	-	-
COc1ccccc1CCNC(=O)c1cc(-c2ccc(C)o2)nc2ccccc12	-	.	.	.	.	.	.	.
Cc1ccc(S(=O)(=O)N[C@H]2C=C[C@H](CC(=O)N3CCC(Cc4ccccc4)CC3)O[C@H]2CO)cc1	-	-	124.9	-	102.8	-	-	-
Cc1ccc(-c2ccc3c(c2)O[C@H](CN(C)C(=O)Nc2ccccc2)[C@H](C)CN([C@H](C)CO)S3(=O)=O)cc1	-	-	.	-	.	.	.	.
O=C(C[C@@H]1CC[C@H]2[C@@H](COC[C@@H](O)CN2S(=O)(=O)c2cccc(Cl)c2)O1)Nc1ccc(-c2ccccc2)cc1	.	-	110	-	101	-	-	103
Cc1ccc2oc(C(=O)Nc3sc4c(c3C(=O)NCc3ccco3)CCC4)c(C)c2c1	-	.	.	.	.	.	.	.
Cc1ccc(-c2ccc3c(c2)O[C@H](CN(C)C(=O)Nc2ccc(F)cc2)[C@@H](C)CN([C@@H](C)CO)S3(=O)=O)cc1	-	-	114	-	103	-	40	96
CCCC#Cc1ccc2c(c1)O[C@H](CN(C)C(=O)CC1CC1)[C@@H](C)CN([C@@H](C)CO)S2(=O)=O	-	-	111.0	-	103.6	-	-	47.7
COCC(=O)N1CCCCN2[C@H](C1)[C@@H](c1ccc(-c3ccc(C)cc3)cc1)[C@@H]2CO	.	-	-	-	.	.	.	.
O=C(Nc1ccc(C(F)(F)F)cc1)Nc1ccc2c(c1)[C@H]1C[C@@H](CC(=O)N3CCc4ccccc4C3)O[C@H](CO)[C@H]1O2	-	-	?	-	-	112	-	40
O=C(C[C@H]1CC[C@@H]2[C@H](COC[C@@H](O)CN2C(=O)Nc2ccc(Cl)c(Cl)c2)O1)NCc1ccc(Cl)cc1	.	-	102	-	100	-	38	56
COc1ccc(-c2ccc3c(c2)[C@@H]2[C@@H](CCN2S(=O)(=O)c2ccc(OC)cc2)[C@H](CO)N3)cc1	.	-	-	-	.	.	.	.
C/C=C/[C@H](CC(=O)N1Cc2ccccc2C[C@H]1CO)[Si](C)(C)c1ccc(OC)cc1	-	.	.	.	.	.	.	.
O=C(CSc1ncnc2sc(-c3ccccc3)cc12)Nc1ccccc1C(F)(F)F	-	.	.	.	.	.	.	.
Cc1ccc(S(=O)(=O)N(C)C[C@@H]2Oc3c(NC(=O)CCCCCC(=O)Nc4ccccc4N)cccc3C(=O)N([C@H](C)CO)C[C@H]2C)cc1	.	-	.	-	.	.	.	.
COc1ccccc1Nc1nc(N)nc(CSc2nc3ccccc3s2)n1	-	.	.	.	.	.	.	.
COc1ccc(S(=O)(=O)N(C)C[C@@H]2Oc3ccc(NC(=O)Cn4cnnn4)cc3C(=O)N([C@H](C)CO)C[C@H]2C)cc1	-	-	105	-	-	-	-	-
CC(C)C#Cc1ccc([C@@H]2[C@@H](CO)N3C(=O)CN(C(=O)C4CCCCC4)C[C@H]23)cc1	.	-	.	-	.	.	.	.
COC(=O)C[C@H]1CC[C@@H]2[C@H](COc3ccc(NS(=O)(=O)c4cccc(F)c4)cc3C(=O)N2C)O1	.	-	105.1	-	-	-	-	-
C[C@H]1CCCCO[C@@H](CN(C)C(=O)Nc2ccc(C(F)(F)F)cc2)[C@@H](C)CN([C@@H](C)CO)C(=O)c2cc(NS(=O)(=O)c3ccc(F)cc3)ccc2O1	.	-	-	-	.	.	.	.
CCCC#Cc1ccc([C@H]2[C@@H](C#N)N(C(=O)C3CCC3)[C@@H]2CO)cc1	.	-	98.5	-	101.7	99.7	-	-
OC[C@H]1[C@H](c2ccc(C#Cc3ccccc3)cc2)[C@H]2CN(CC3CCOCC3)CCCCN21	.	-	102.5	-	108.8	-	75.9	104.9
CCCC#Cc1ccc2c(c1)O[C@H](CN(C)C(=O)C1CCC1)[C@@H](C)CN([C@H](C)CO)S2(=O)=O	-	-	?	-	?	-	-	-
CC(=O)O[C@@]1(C)C[C@@H](OC(=O)/C=C/c2ccc(O)cc2)[C@@H]2C(C(=O)O)=COC(O[C@@H]3O[C@H](CO)[C@@H](O)[C@H](O)[C@H]3O)[C@@H]21 (some centres not stated)	-	.	.	.	.	.	.	.
SMILES	IDH1 mut inh	GASC1 inh	T cruzi growth-1	Pf Dd2 inh	T cruzi growth-2	T cruzi growth-3	3T3 cytotox	3T3 cytotox 2
C[C@@H]1CCCCO[C@H](CN(C)C(=O)Nc2ccc(C(F)(F)F)cc2)[C@H](C)CN([C@@H](C)CO)C(=O)c2cc(NC(=O)NC3CCCCC3)ccc2O1	-	-	117	-	110	-	-	?
CC(C)CC#Cc1ccc2c(c1)O[C@H](CN(C)C(=O)C1CC1)[C@@H](C)CN([C@H](C)CO)S2(=O)=O	.	-	-	-	.	.	.	.
Cc1ccc(S(=O)(=O)N(C)C[C@H]2OCCCC[C@H](C)Oc3ccc(NC(=O)NC4CCCCC4)cc3C(=O)N([C@H](C)CO)C[C@@H]2C)cc1	-	-	112.0	-	108.8	-	-	-
O=C(c1cnccn1)N1CC[C@@H]2[C@H]1c1cc(-c3cccc(F)c3)ccc1N[C@@H]2CO	.	-	100.6	-	103.8	-	-	41.4
C[C@@H]1CN([C@@H](C)CO)S(=O)(=O)c2ccc(C#Cc3ccccn3)cc2O[C@@H]1CN(C)Cc1cccc(F)c1	-	-	119.2	-	108.0	?	-	-
Cc1ccc(S(=O)(=O)N(C)C[C@@H]2OCCCC[C@@H](C)Oc3ccc(NC(=O)NC4CCCCC4)cc3C(=O)N([C@H](C)CO)C[C@H]2C)cc1	-	-	98.8	-81.2	108.9	-	-	-
OC[C@@H]1[C@@H](c2ccccc2)C2(CN(CCC(F)(F)F)C2)N1Cc1ccccc1	.	-	.	-	.	.	.	.
C[C@@H]1CCCCO[C@H](CN(C)Cc2ccc(C(F)(F)F)cc2)[C@@H](C)CN([C@H](C)CO)C(=O)c2cc(NC(=O)Nc3ccc(F)cc3)ccc2O1	.	-	-	-	.	.	.	.
C[C@@H]1CN([C@H](C)CO)C(=O)Cc2cc(NC(=O)C3CCCCC3)ccc2O[C@@H]1CN(C)Cc1ccc(C(=O)Nc2ccccc2N)cc1	.	-	.	-	.	.	.	.
N#C[C@@H]1[C@@H](c2ccc(C#Cc3ccc(F)cc3)cc2)[C@H](CO)N1C(=O)C1CCC1	.	-	-	-	.	.	.	.
O=C(NCC[C@@H]1CC[C@H](NS(=O)(=O)c2ccccc2F)[C@@H](CO)O1)c1ccc(F)cc1	-	-	104	-	-	-	-	-
CCCN(C)C[C@H]1OCCCC[C@H](C)Oc2ccc(NC(=O)C3CCCCC3)cc2C(=O)N([C@H](C)CO)C[C@H]1C	-	-	108	-	99	-	-	-
COc1cccc(S(=O)(=O)N2CCC3(CC2)CN(C(=O)Nc2ccc(F)cc2)[C@H](CO)c2[nH]c4cc(OC)ccc4c23)c1	.	-	.	-	.	.	.	.

Screens (PubChem)
